Assay results pooled from the literature.
Target: NUAK family SNF1-like kinase 2 (NUAK2, Homo sapiens, UniProt Q9H093)
Residues used in one study (Q9H093 1-628): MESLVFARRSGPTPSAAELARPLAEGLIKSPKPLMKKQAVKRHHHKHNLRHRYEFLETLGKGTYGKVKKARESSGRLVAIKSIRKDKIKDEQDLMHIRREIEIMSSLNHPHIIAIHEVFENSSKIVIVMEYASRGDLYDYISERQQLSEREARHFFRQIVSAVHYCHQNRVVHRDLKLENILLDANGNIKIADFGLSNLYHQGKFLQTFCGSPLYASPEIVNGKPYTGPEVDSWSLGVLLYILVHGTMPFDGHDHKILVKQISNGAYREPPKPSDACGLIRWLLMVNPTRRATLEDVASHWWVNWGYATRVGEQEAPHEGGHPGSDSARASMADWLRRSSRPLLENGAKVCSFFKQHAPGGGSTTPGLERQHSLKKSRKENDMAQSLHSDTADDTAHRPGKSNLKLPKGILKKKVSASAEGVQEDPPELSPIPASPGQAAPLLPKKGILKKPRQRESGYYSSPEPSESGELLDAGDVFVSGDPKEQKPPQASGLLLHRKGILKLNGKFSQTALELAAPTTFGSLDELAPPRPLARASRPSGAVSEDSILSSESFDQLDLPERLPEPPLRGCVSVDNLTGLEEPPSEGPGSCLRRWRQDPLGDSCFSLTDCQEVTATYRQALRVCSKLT

C[C@@H]1CN(c2ccc3ncc(-c4ccc5[nH]nc(C6CC6)c5c4)n3n2)C[C@H](C)O1  remaining binding (binding; competition with immobilised ligand; 50 nM): 89%
O=C(NCC1CCOCC1)c1n[nH]cc1NC(=O)c1c(F)cccc1F  remaining binding (binding; competition with immobilised ligand; 1 µM): 70%
O=C(c1ccc(Nc2ncc(Cl)c(-c3ccc(Cl)s3)n2)cc1)N1CCC(N2CCCC2)CC1  remaining binding (binding; competition with immobilised ligand; 1 µM): 0.4%
CS(=O)(=O)NCC[C@H](NC(=O)c1cncc2c1cnn2-c1ccc(F)cc1)c1ccnc(S(C)(=O)=O)c1  remaining binding (cell-free assay; competition with immobilised ligand; 1 µM): 100%
COc1cnc(Nc2cccc(S(N)(=O)=O)c2)nc1N1CCN(c2ccccc2)CC1  remaining binding (binding; competition with immobilised ligand; 1 µM): 62%
Nc1ncc2c(n1)-c1c([nH]c3ccc(C#CC4CC4)cc13)CCCC2  remaining binding (binding; competition with immobilised ligand; 1 µM): 92%
c1cnn2ncc(-c3ccnc(N4CCC45COC5)n3)c2c1  remaining binding (binding; 1 µM): 64%
O=C(O)[C@H]1[C@H](Cn2nnc3ccccc3c2=O)CC[C@@H]1C(=O)c1ccc(OCCC2CCOCC2)cc1  remaining binding (cell-free assay; competition with immobilised ligand; 1 µM): 100%
C[C@@H]1CCN(c2nccc(-c3cnn4ncccc34)n2)C1  remaining binding (binding; 1 µM): 74%
O=C(c1ccc(Nc2nccc(-c3cc4ccccc4s3)n2)cc1)N1CCC(N2CCCC2)CC1  remaining binding (binding; competition with immobilised ligand; 1 µM): 7.6%
CN(C)c1ncc(F)c(-c2cnn3ncccc23)n1  remaining binding (binding; 1 µM): 80%
CC(C)(C)c1ccc(-c2nc(CBr)nn2-c2cccc(O)c2)cc1  remaining binding (cell-free assay; competition with immobilised ligand; 10 µM): 74%
C[C@H](NC(=O)c1cnc2n1[C@](C)(Cc1ccc(C#N)cc1)C(=O)N2c1cc(Cl)c(F)c(Cl)c1)C(=O)NC1(c2ccccn2)CC1  remaining binding (cell-free assay; competition with immobilised ligand; 1 µM): 100%
CCN1CCN(Cc2ccc(C(=O)Nc3ccc(C)c(Oc4ccc5c(c4)CC(=O)N5)c3)cc2C(F)(F)F)CC1  remaining binding (binding; competition with immobilised ligand; 1 µM): 100%
Cn1cc(Cl)c2c(Oc3c(F)cc(Nc4cc(Cl)nc(N)n4)cc3F)ccnc21  remaining binding (cell-free assay; competition with immobilised ligand; 0.1 µM): 85%
N[C@H]1CCN(c2nccc(-c3cnn4ncccc34)n2)C1  remaining binding (binding; 1 µM): 100%
Cc1c(NC(=O)c2cc(C(N)=O)nc3cc(F)ccc23)c(C(F)(F)F)nn1Cc1ccc(C#N)cc1  remaining binding (cell-free assay; competition with immobilised ligand; 1 µM): 83%
Cc1cnc(Nc2ccc(C(=O)N3CCC(N4CCCC4)CC3)cc2)nc1-c1cc2ccccc2s1  remaining binding (binding; competition with immobilised ligand; 1 µM): 1%
CO[C@@H](C)c1c(Nc2ccc([C@@H](N(C)C(=O)C3CCS(=O)(=O)CC3)C(F)(F)F)cc2)cnc2cc(Cl)nn12  remaining binding (cell-free assay; competition with immobilised ligand; 1 µM): 100%
CN(C)c1nccc(-c2cnn3ncccc23)n1  remaining binding (binding; 1 µM): 100%
COc1cccc(CNC(=O)c2nc3scc(COCc4ccc(C(=O)O)cc4)c3c(=O)[nH]2)c1  remaining binding (cell-free assay; competition with immobilised ligand; 1 µM): 76.4%
FC(F)(F)Oc1cccc(-c2cnc3ccc(-c4ccncc4)nn23)c1  remaining binding (binding; competition with immobilised ligand; 5 µM): 37%
